Assay outcomes as filed in PubChem BioAssay.
This is a sample that favours compounds with a hit; in the whole collection about 3.8% have one here.
KCNQ1 act – potentiators or activators of human KCNQ1 potassium channel; CHO-K1 KCNQ1, thallium flux FluxOR fluorescence; active compounds read high; B-score at 10 µM; hit rate 0.35% among 310,000; AID 2648;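 active = fluorescence ratio B-score, a plate-corrected score, at least three library SD, with initial intensity B-score within 5 SD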
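Test system: CHO-K1 cells stably expressing KCNQ1 / Medium: assay buffer / Also added: depolarizing K+/Tl+ stimulus, K2SO4 and Tl2SO4 each 12.5 mM in 5x stock / Incubation: 90 min dye loading and 20 min compound exposure, both at room temperature / Signal: thallium influx via FluxOR fluorescence, kinetic imaging / Evaluation: B score of baseline-normalized fluorescence ratio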
Kir21 block – inhibitors of mouse Kir2.1 inward-rectifier potassium channel; B-score at 10 µM; hit rate 0.85% among 310,000; AID 1672; P35561; HEK293-Kir2.1, FluxOR thallium flux fluorescence; active compounds read low;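 active = fluorescence ratio B-score at or below minus 3 SD of library scores, with starting-brightness B-score within 2 SD, cut at about -4.2 in these data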;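 also: channel flux triggered by added potassium and thallium sulfate stimulus; B-score of peak minus minimum fluorescence over baseline after thallium stimulus; more negative B-score means stronger Kir2.1 block with less thallium influx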
KCNK3 block – human KCNK3 channel inhibition, primary screen. O14649. CHO-KCNK3 thallium flux, FluxOR fluorescence; active compounds read low. B-score at 10 µM. hit rate 0.84% among 340,000. AID 602410;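 active = B-score under library mean minus 4 SD, starting fluorescence ratio at most library mean plus 5 SD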;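 also: more negative B-score means stronger inhibition of thallium flux through KCNK3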
Target sequence (O14649 whole entry, looked up): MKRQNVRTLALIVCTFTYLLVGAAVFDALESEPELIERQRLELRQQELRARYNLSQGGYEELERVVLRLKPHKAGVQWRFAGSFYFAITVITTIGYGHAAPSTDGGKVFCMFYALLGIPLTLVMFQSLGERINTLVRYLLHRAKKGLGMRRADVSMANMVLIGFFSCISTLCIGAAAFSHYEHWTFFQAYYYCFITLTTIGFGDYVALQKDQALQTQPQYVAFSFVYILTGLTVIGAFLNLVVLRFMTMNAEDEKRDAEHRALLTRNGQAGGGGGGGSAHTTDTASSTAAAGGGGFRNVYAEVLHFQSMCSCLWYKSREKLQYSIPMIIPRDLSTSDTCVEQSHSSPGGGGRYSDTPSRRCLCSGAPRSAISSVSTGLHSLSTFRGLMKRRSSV
KCNK9 block – inhibitors of human KCNK9 two-pore domain potassium channel; HEK293 KCNK9, FluxOR thallium flux fluorescence; active compounds read low; Q9NPC2; B-score at 10 µM; hit rate 1.2% among 310,000;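 active = ratio B-score over 3 SD below the library mean, with starting fluorescence within 5 SD of its mean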;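 also: negative B-score means less thallium flux so channel inhibition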
KCNQ1 block – blocks the human KCNQ1 potassium channel | P51787 | CHO-K1 KCNQ1, FluxOR thallium flux fluorescence; active compounds read high | B-score at 10 µM | hit rate 1.3% among 310,000;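 active = compounds whose thallium flux B-score, printed positive for inhibition, exceeds three library SD while starting fluorescence stays within three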;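 also: channel opened by potassium depolarization with thallium stimulus after 20 min compound exposure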
hERG protect – hERG (human) protection from proarrhythmic block; Q12809; CHO-hERG, FluxOR thallium flux, dofetilide IC70 present; activation (rescue from dofetilide block), less the hit threshold, % at 10 µM; hit rate 0.51% among 310,000; AID 1511;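 active = activation above the mean of controls blocked by dofetilide plus 5 SD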;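 also: thallium influx through hERG after potassium depolarization seen as dye fluorescence rise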
KCNK3 confirm – confirmation of human KCNK3 two-pore domain potassium channel inhibitors. shares compounds with KCNK3 block. CHO-KCNK3 thallium flux, FluxOR fluorescence; 0% buffer, 100% carvedilol maximal block. ratio percent of control, % at 10 µM. hit rate 99% among 2,400;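 active = ratio percent of control, averaged over triplicates, above buffer control mean plus 5 SD, cut at about 64% in these data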;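 also: ratio is the fluorescence rise from min to max over baseline after thallium stimulus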
KCNK3 uninduced – activity in cells without induced KCNK3 expression. shares compounds with KCNK3 block. non-induced KCNK3 parental cells, FluxOR thallium flux; active compounds read low. thallium flux ratio (lower = more inhibition) at 10 µM. hit rate 40% among 2,400. AID 651747;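 active = thallium flux ratio, averaged over three wells, more than 5 SD below the buffer control mean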;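 also: host cells are CHO cells without KCNK3 induction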
Each line names hits and unclear results; the compound was inactive in the other large screens (follow-up assays come after a bar, where shown).

CC(=O)Nc1ccc(OCC(=O)N2CCc3ccccc3C2)cc1	none
CC1(C)CC(NS(=O)(=O)c2ccc(S(N)(=O)=O)cc2)CC(C)(C)N1	none
COc1ccccc1CNC(=O)Cc1csc(NC(=O)Nc2ccccc2OC)n1	KCNK3 block -8.71 | KCNK3 confirm 99.0 | KCNK3 uninduced inactive
CCOC(=O)c1nc(C)nc(Sc2n[nH]c(-c3cc(C(F)(F)F)cc(C(F)(F)F)c3)n2)c1C	KCNK3 block -9.4, KCNQ1 block 6 | KCNK3 confirm 102 | KCNK3 uninduced 0.12
CCOC(=O)c1c(CN(C)C)n(-c2ccc(C)cc2)c2cc(Br)c(O)cc12	none
CN(Cc1ccco1)S(=O)(=O)c1csc(C(N)=O)c1	none
CCn1c2ccccc2c2cc(NC(=O)c3ccc(Br)o3)ccc21	KCNK3 block -11 | KCNK3 confirm 116 | KCNK3 uninduced inactive
CCn1c2ccccc2c2cc(/C=N/NC(=O)c3ccncc3)ccc21	KCNK3 block -11 | KCNK3 confirm 116 | KCNK3 uninduced 0.14
Cc1c(Cl)cccc1NC(=O)C(=O)NNC(=O)c1ccccc1F	none
CCOP(=O)(OCC)c1nc(-c2cccc3ccccc23)oc1NCc1ccc(OC)cc1	KCNK3 block -10.9 | KCNK3 confirm 107.3 | KCNK3 uninduced 0.157
COc1cc(C(=O)OCC(=O)c2cc(C)n(CC3CCCO3)c2C)ccc1OCC(=O)N1CCOCC1 (stereo not given)	none
COC(=O)C1=C(C)NC(=S)NC1c1sccc1C (stereo not given)	none
Cc1nc2c(-c3ccccc3)c(C)nn2c(C)c1CCC(=O)O	none
CCOC(=O)c1cc(C#N)c(SCC(=O)c2cc(C#N)c(SC)nc2C)nc1C	KCNK3 block -11 | KCNK3 confirm 107 | KCNK3 uninduced 0.14
O=C(N/N=C/c1c[nH]c2ccccc12)c1ccn(Cc2ccc(Cl)cc2)n1	KCNK3 block -11 | KCNK3 confirm 98 | KCNK3 uninduced 0.15
CCOC(=O)c1c(NC(=O)COC(=O)C2CC2C)sc(C)c1C (stereo not given)	KCNK3 block -10, KCNK9 block -8.1 | KCNK3 confirm 110 | KCNK3 uninduced inactive
CC(=NNC(=O)c1ccncc1)c1ccc(Cl)cc1Cl	none (no result: KCNQ1 act, Kir21 block, KCNK9 block, KCNQ1 block, hERG protect)
COc1ccc(C(=O)c2cnc3ccccc3c2-c2ccccc2)cc1	KCNK3 block -9.24 | KCNK3 confirm 112.0 | KCNK3 uninduced inactive
Cc1nn(-c2cccc(C(F)(F)F)c2)c(=O)c2ccccc12	KCNK3 block -9 | KCNK3 confirm 114 | KCNK3 uninduced 0.16
O=C(COc1ccc(Br)cc1CNCCc1ccccc1)NCc1ccccc1	KCNK3 block -11, KCNQ1 block 7 | KCNK3 confirm 102 | KCNK3 uninduced inactive
Cc1ccc(N(C(=O)c2csnn2)C(C(=O)NC2CCCCC2)c2cccnc2)c(C)c1 (stereo not given)	none
CC1=C(C(=O)Nc2cccc(C(=O)NCc3ccc(F)cc3)c2)SCCO1	KCNK3 block -8.98 | KCNK3 confirm 84.3 | KCNK3 uninduced inactive
CCOc1ccc(NC(=O)CN(C)C(=O)CCc2ccccc2Cl)cc1OCC	none
COc1ccc(C2CC(=O)C=C(NCCC(C)C)C2)cc1 (stereo not given)	KCNK3 block -22 | KCNK3 confirm 111 | KCNK3 uninduced inactive
CCOc1cc(/C=N/NC(=O)CN2CCCCC2)ccc1OCc1ccccc1	none
Cc1ccc(-c2cc(-c3ccc(C)o3)nc(N)c2C#N)cc1	KCNK3 block -10.9 | KCNK3 confirm 101.3 | KCNK3 uninduced inactive
CC(C)CC(c1nnnn1Cc1ccco1)N1CCN(c2cccc(Cl)c2)CC1 (stereo not given)	KCNK3 block -10.3 | KCNK3 confirm 126.0 | KCNK3 uninduced inactive
COc1ccccc1/C=C/C1C(C(=O)OCC(C)C)=C(C)N=C2SCCC(=O)N21 (stereo not given)	KCNK3 block -9.33 | KCNK3 confirm 92.3 | KCNK3 uninduced 0.16
